Measured values reported in ChEMBL document CHEMBL1255265, “Linezolid and tiamulin cross-resistance in Staphylococcus aureus mediated by point mutations in the peptidyl transferase center” (2008).
Values after ≈ are worked out from the molar mass of the structure shown.

Assays:
Escherichia coli [1] = test: Antimicrobial activity against tiamulin resistant Escherichia coli SQ110 by agar dilution method; type: functional
Staphylococcus aureus [2] = test: Antimicrobial activity against wild type Staphylococcus aureus RN4220 measured after 2 days of subculturing by agar dilution method; type: functional; conditions: RN4220, 48 h
Method in brief: (§1)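 Resistant mutants were selected by serial subculture in Mueller-Hinton medium containing antibiotic, and time to emergence of resistance was recorded. MICs were determined by agar dilution per BSAC guidelines.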

Staphylococcus aureus [3] = test: Antimicrobial activity against mutS-expressing Staphylococcus aureus RN4220 measured after 1 day of subculturing by agar dilution method; type: functional; conditions: RN4220, 24 h; method in brief: as §1
Staphylococcus aureus [4] = test: Antimicrobial activity against tiamulin resistant Staphylococcus aureus 8325-4 after 1 day of subculturing by agar dilution method; type: functional; conditions: 8325-4, 24 h; method in brief: as §1
Escherichia coli [5] = test: Antimicrobial activity wild type Escherichia coli SQ110 by agar dilution method in presence of 16 ug/ml polymyxin B nonapeptide; type: functional
Method in brief: (§2)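 MIC by agar dilution following BSAC guidelines in Mueller-Hinton medium. For E. coli, the medium was supplemented with 16 μg/ml polymyxin B nonapeptide to permeabilize the gram-negative envelope.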

Escherichia coli [6] = test: Antimicrobial activity against Escherichia coli KM55-68 harboring G2576U mutation in 23S rRNA by agar dilution method in presence of 16 ug/ml polymyxin B nonapeptide; type: functional; method in brief: as §2
Escherichia coli [7] = test: Antimicrobial activity against Escherichia coli KM74 harboring U2500A mutation in 23S rRNA by agar dilution method in presence of 16 ug/ml polymyxin B nonapeptide; type: functional; method in brief: as §2
Escherichia coli [8] = test: Antimicrobial activity against Escherichia coli KM75-84 harboring Gly153Arg mutation in rplC gene by agar dilution method in presence of 16 ug/ml polymyxin B nonapeptide; type: functional; method in brief: as §2
Escherichia coli [9] = test: Antimicrobial activity against Escherichia coli KM85-86 harboring Lys157Gln mutation in rplC gene by agar dilution method in presence of 16 ug/ml polymyxin B nonapeptide; type: functional; method in brief: as §2
Escherichia coli [10] = test: Antimicrobial activity against Escherichia coli KM87-88 harboring Arg141Ser mutation in rplC gene by agar dilution method in presence of 16 ug/ml polymyxin B nonapeptide; type: functional; method in brief: as §2
Escherichia coli [11] = test: Antimicrobial activity against Escherichia coli KM89-94 harboring G2576U mutation in 23S rRNA by agar dilution method in presence of 16 ug/ml polymyxin B nonapeptide; type: functional; method in brief: as §2
Staphylococcus aureus [12] = test: Antimicrobial activity against Staphylococcus aureus KM164-165 harboring Gly155Arg mutation in rplC gene by agar dilution method; type: functional
Method in brief: (§3)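 S. aureus MICs were determined by agar dilution per BSAC guidelines in Mueller-Hinton medium, without supplement.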

Staphylococcus aureus [13] = test: Antimicrobial activity against Staphylococcus aureus KM166-167 harboring Ser158Leu mutation in rplC gene by agar dilution method; type: functional; method in brief: as §3
Staphylococcus aureus [14] = test: Antimicrobial activity against Staphylococcus aureus RN4220 by agar dilution method; type: functional; method in brief: as §3
Staphylococcus aureus [15] = test: Antimicrobial activity against Staphylococcus aureus KM168 harboring Arg149Ser mutation in rplC gene by agar dilution method; type: functional; method in brief: as §3
Staphylococcus aureus [16] = test: Antimicrobial activity against Staphylococcus aureus KM187+198 harboring G2576U mutation in 23S rRNA by agar dilution method; type: functional; method in brief: as §3
Staphylococcus aureus [17] = test: Antimicrobial activity against Staphylococcus aureus NRS119 clinical isolate harboring G2576U mutation in 23S rRNA by agar dilution method; type: functional; method in brief: as §3
Staphylococcus aureus [18] = test: Antimicrobial activity against Staphylococcus aureus NRS120 clinical isolate harboring G2576U mutation in 23S rRNA by agar dilution method; type: functional; method in brief: as §3
Staphylococcus aureus [19] = test: Antimicrobial activity against Staphylococcus aureus NRS121 clinical isolate harboring G2576U mutation in 23S rRNA by agar dilution method; type: functional; method in brief: as §3
Escherichia coli [20] = test: Antimicrobial activity against Escherichia coli KM69-73 harboring G2447U mutation in 23S rRNA by agar dilution method in presence of 16 ug/ml polymyxin B nonapeptide
Escherichia coli [21] = test: Antimicrobial activity wild type Escherichia coli SQ110 by agar dilution method; type: functional

| SMILES | MIC (Escherichia coli [5]) [µg/mL] | MIC (Escherichia coli [6]) [µg/mL] | MIC (Escherichia coli [7]) [µg/mL] | MIC (Escherichia coli [8]) [µg/mL] | MIC (Escherichia coli [9]) [µg/mL] | MIC (Escherichia coli [10]) [µg/mL] | MIC (Escherichia coli [11]) [µg/mL] | MIC (Staphylococcus aureus [16]) [µg/mL] | MIC (Staphylococcus aureus [17]) [µg/mL] | MIC (Staphylococcus aureus [18]) [µg/mL] | MIC (Staphylococcus aureus [19]) [µg/mL] | MIC (Escherichia coli [20]) [µg/mL] | further results |
| --- | --- | --- | --- | --- | --- | --- | --- | --- | --- | --- | --- | --- | --- |
| C=C[C@]1(C)C[C@@H](OC(=O)CSCCN(CC)CC)[C@]2(C)[C@H](C)CC[C@]3(CCC(=O)[C@H]32)[C@@H](C)[C@@H]1O [TIAMULIN] | 8 | 64 | 64 | 32 | 32 | 64 | 64 | 16 (≈ 32.4 µM) | 32 (≈ 64.8 µM) | 32 (≈ 64.8 µM) | 32 (≈ 64.8 µM) | 64 | MIC (Escherichia coli [1]): 128 µg/mL (≈ 259 µM); MIC (Staphylococcus aureus [2]): 1 µg/mL (≈ 2.03 µM); MIC (Staphylococcus aureus [3]): 2 µg/mL (≈ 4.05 µM); MIC (Staphylococcus aureus [4]): 1 µg/mL (≈ 2.03 µM); MIC (Staphylococcus aureus [12]): 8 µg/mL (≈ 16.2 µM); MIC (Staphylococcus aureus [13]): 16 µg/mL (≈ 32.4 µM); MIC (Staphylococcus aureus [14]): 1 µg/mL (≈ 2.03 µM); MIC (Staphylococcus aureus [15]): 8 µg/mL (≈ 16.2 µM) |
| CC(=O)NC[C@H]1CN(c2ccc(N3CCOCC3)c(F)c2)C(=O)O1 [LINEZOLID] | 16 | 64 | 64 | 16 | 16 | 16 | 64 | 64 (≈ 190 µM) | 64 (≈ 190 µM) | 64 (≈ 190 µM) | 64 (≈ 190 µM) | 64 | MIC (Escherichia coli [21]): 256 µg/mL (≈ 759 µM) |
